Measurements reported in ChEMBL document CHEMBL1144880, “Identification of phenylisoxazolines as novel and viable antibacterial agents active against Gram-positive pathogens” (J Med Chem, 2003).
In brackets after ≈: the same amount, converted by molar mass.

Key:
[1] = Plasma clearance in Male Sprague-Dawley Rat (48.9 mg/kg po); format: ADME, organism-based
Outline: (§1)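 Male Sprague-Dawley rats dosed intravenously or orally. Intact compound measured in plasma by HPLC-UV after protein-precipitation sample preparation. Half-life reported as harmonic mean apparent terminal disposition half-life. Bioavailability is absolute oral bioavailability. Some comparator values are archival data.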

[2] = Plasma clearance in Male Sprague-Dawley Rat (8.98 mg/kg iv); format: ADME, organism-based; outline: as §1
[3] = Absolute oral bioavailability in Male Sprague-Dawley Rat (48.9 mg/kg po); format: ADME, organism-based; details: in vivo; outline: as §1
[4] = Absolute oral bioavailability in Male Sprague-Dawley Rat (8.98 mg/kg iv); format: ADME, organism-based; details: in vivo; outline: as §1
[5] = Cmax value in Male Sprague-Dawley Rat at dose 48.9 (mg/kg po); format: ADME, organism-based; set-up: dose 48.9 mg/kg, route oral; details: in vivo; outline: as §1
[6] = Cmax value in Male Sprague-Dawley Rat at dose 8.98 (mg/kg iv); format: ADME, organism-based; set-up: dose 8.98 mg/kg, route intravenous; details: in vivo; outline: as §1
[7] = Tmax value in Male Sprague-Dawley Rat at dose 48.9 (mg/kg po) [tmax (h)]; format: ADME, organism-based; details: in vivo; outline: as §1
[8] = Volume distribution in Male Sprague-Dawley Rat (8.98 mg/kg iv); format: ADME, organism-based; details: in vivo, read-out: Vss
Outline: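 Male Sprague-Dawley rats given the compound intravenously. Intact compound in plasma was measured by HPLC-UV after protein-precipitation sample preparation.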

[9] = Harmonic mean apparent terminal disposition half-life [t1/2beta (h)] in Male Sprague-Dawley Rat at dose 48.9 (mg/kg po); format: ADME, organism-based; details: in vivo, read-out: T1/2 beta (converted); outline: as §1
[10] = Harmonic mean apparent terminal disposition half-life [t1/2beta (h)] in Male Sprague-Dawley Rat at dose 8.98 (mg/kg iv); format: ADME, organism-based; details: in vivo, read-out: T1/2 beta (converted); outline: as §1
CYP2C9 [11] = target: T1, CYP2C9 (Homo sapiens, UniProt P11712); assay: Inhibition of heterologously expressed human Cytochrome P450 2C9 at 10 uM; format: ADME; set-up: scale not given: the % may be the effect or the level left; details: read-out: Control of P-450 marker
Outline: (§2)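 Human cDNA-expressed CYP1A2, 2C9, 2D6 and 3A4 microsomes incubated with compound at 10 or 100 µM plus CYP marker substrates. Marker metabolite formation quantified by HPLC with radiochemical detection and expressed as % of control, mean ± SD of triplicates.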

CYP2C9 [12] = target: T1, CYP2C9; assay: Inhibition of heterologously expressed human Cytochrome P450 2C9 at 100 uM; format: ADME; set-up: scale not given: the % may be the effect or the level left; details: read-out: Control of P-450 marker; outline: as §2
CYP2D6 [13] = target: T2, CYP2D6 (Homo sapiens, UniProt P10635); assay: Inhibition of heterologously expressed human Cytochrome P450 2D6 at 100 uM; format: ADME; set-up: scale not given: the % may be the effect or the level left; details: read-out: Control of P-450 marker; outline: as §2
CYP2D6 [14] = target: T2, CYP2D6; assay: Inhibition of heterologously expressed human Cytochrome P450 2D6 at 10 uM; format: ADME; set-up: scale not given: the % may be the effect or the level left; details: read-out: Control of P-450 marker; outline: as §2
CYP3A4 [15] = target: T3, CYP3A4 (Homo sapiens, UniProt P08684); assay: Inhibition of heterologously expressed human Cytochrome P450 3A4 at 10 uM; format: ADME; set-up: scale not given: the % may be the effect or the level left; details: read-out: Control of P-450 marker; outline: as §2
CYP3A4 [16] = target: T3, CYP3A4; assay: Inhibition of heterologously expressed human Cytochrome P450 3A4 at 100 uM; format: ADME; set-up: scale not given: the % may be the effect or the level left; details: read-out: Control of P-450 marker; outline: as §2
CYP1A2 [17] = target: T4, CYP1A2 (Homo sapiens, UniProt P05177); assay: Inhibition of heterologously expressed human Cytochrome P450 1A2 at 10 uM; format: ADME; set-up: scale not given: the % may be the effect or the level left; details: read-out: Control of P-450 marker; outline: as §2
T4 sequence (P05177 whole entry): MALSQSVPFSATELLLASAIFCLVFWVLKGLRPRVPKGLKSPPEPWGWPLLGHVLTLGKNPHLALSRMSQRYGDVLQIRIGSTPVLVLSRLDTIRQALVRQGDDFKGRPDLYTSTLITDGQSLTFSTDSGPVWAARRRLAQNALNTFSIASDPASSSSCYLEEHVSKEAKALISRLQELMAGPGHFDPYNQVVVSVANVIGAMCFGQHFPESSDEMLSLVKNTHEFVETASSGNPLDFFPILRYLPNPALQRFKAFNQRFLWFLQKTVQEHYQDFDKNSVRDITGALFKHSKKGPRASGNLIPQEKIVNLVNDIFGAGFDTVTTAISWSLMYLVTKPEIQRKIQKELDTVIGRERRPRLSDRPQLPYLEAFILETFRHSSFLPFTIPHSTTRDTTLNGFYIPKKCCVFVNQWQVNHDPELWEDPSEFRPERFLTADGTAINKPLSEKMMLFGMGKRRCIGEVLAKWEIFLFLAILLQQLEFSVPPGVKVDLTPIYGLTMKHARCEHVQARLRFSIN

CYP1A2 [18] = target: T4, CYP1A2; assay: Inhibition of heterologously expressed human Cytochrome P450 1A2 at 100 uM; format: ADME; set-up: scale not given: the % may be the effect or the level left; details: read-out: Control of P-450 marker; outline: as §2
Enterococcus faecalis = assay: In vitro minimum inhibitory concentration (MIC) against Enterococcus faecalis UC9217; format: functional
Outline: (§3)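 MIC determined by standard broth microdilution, defined as the lowest drug concentration (µg/mL) inhibiting visible growth.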

Escherichia coli = assay: In vitro minimum inhibitory concentration (MIC) against Escherichia coli UC6674; format: functional; outline: as §3
Haemophilus influenzae = assay: In vitro minimum inhibitory concentration (MIC) against Haemophilus influenzae UC30063; format: functional; outline: as §3
Homo sapiens = species on record: Homo sapiens; assay: Compound was evaluated for metabolic stability via In vitro Human 5E6 cell at 25 uM concentration; format: functional
Moraxella catarrhalis = assay: In vitro minimum inhibitory concentration (MIC) against Moraxella catarrhalis UC30610; format: functional; outline: as §3
Mus musculus = assay: In Vivo effective dose required for antibacterial activity in a systemic mouse infection model (SMIM) upon oral administration against Staphylococcus aureus UC9213; format: functional
Outline: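 Compound was given orally at 1 and 5 h after infection. Deaths were monitored for at least 6 days, and ED50 (dose curing 50% of mice) was calculated by probit analysis.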

Rattus norvegicus = species on record: Rattus norvegicus; assay: Compound was evaluated for metabolic stability via In vitro Rat 5E6 cell at 50 uM concentration; format: functional
Streptococcus pneumoniae = assay: In vitro minimum inhibitory concentration (MIC) against Streptococcus pneumoniae UC9912; format: functional; outline: as §3
Staphylococcus aureus [19] = assay: In vitro minimum inhibitory concentration (MIC) against Staphylococcus aureus UC12673; format: functional; outline: as §3
Staphylococcus aureus [20] = assay: In vitro minimum inhibitory concentration (MIC) against Staphylococcus aureus UC9213; format: functional; outline: as §3
[21] = tested on: Staphylococcus epidermidis; assay: In vitro minimum inhibitory concentration (MIC) against Staphylococcus epidermidis UC12084; format: functional; outline: as §3

T3 sequence (P08684 whole entry): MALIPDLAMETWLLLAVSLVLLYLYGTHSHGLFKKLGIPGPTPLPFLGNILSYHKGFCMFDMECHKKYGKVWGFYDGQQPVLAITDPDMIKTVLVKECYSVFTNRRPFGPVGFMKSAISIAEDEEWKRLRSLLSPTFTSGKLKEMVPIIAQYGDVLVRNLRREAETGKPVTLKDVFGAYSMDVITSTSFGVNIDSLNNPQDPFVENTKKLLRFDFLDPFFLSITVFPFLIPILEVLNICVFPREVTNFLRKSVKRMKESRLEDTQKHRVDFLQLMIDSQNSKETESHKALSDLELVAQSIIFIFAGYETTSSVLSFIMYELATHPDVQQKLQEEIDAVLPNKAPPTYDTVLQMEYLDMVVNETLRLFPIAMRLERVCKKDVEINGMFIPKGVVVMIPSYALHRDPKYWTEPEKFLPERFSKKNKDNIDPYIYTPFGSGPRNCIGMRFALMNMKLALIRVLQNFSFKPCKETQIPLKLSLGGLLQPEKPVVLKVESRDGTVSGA
T2 sequence (P10635 whole entry): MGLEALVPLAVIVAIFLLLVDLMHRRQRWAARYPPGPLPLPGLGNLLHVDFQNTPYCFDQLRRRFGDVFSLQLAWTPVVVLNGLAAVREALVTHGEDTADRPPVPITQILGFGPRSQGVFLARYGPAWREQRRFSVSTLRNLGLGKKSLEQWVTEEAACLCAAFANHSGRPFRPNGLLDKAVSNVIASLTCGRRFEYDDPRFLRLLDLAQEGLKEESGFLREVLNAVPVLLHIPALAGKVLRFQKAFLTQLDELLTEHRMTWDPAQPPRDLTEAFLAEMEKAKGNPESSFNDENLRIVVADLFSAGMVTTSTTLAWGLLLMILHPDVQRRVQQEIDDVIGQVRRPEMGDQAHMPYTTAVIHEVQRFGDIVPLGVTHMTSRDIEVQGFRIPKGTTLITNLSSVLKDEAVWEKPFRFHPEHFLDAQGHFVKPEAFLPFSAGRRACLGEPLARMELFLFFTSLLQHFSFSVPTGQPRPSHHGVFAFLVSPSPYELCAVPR
T1 sequence (P11712 whole entry): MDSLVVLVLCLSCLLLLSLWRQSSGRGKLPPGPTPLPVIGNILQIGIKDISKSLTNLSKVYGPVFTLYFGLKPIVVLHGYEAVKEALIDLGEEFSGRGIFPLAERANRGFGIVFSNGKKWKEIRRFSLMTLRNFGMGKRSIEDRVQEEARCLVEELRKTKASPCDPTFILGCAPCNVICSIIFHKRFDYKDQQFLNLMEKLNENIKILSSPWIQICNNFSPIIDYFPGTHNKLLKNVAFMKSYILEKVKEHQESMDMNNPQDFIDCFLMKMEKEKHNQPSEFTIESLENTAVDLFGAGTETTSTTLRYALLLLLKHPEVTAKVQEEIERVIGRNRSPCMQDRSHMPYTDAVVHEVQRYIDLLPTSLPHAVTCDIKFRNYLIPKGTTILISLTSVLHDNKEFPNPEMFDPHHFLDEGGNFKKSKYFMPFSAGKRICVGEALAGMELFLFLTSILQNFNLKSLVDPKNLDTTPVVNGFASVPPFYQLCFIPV

CL/F [1]: 8.6 mL/min/kg | clearance [2]: 12.4 mL/min/kg | bioavailability [3]: 143% | bioavailability [4]: 100% | Cmax [5]: 12200 ng/mL | Cmax [6]: 17700 ng/mL | Tmax [7]: 192 min | Vd [8]: 0.6 L/kg | half-life [9]: 36 min | half-life [10]: 28.2 min | activity at 10 µM (CYP2C9 [11]): 92.1% | activity at 100 µM (CYP2C9 [12]): 95.8% | activity at 100 µM (CYP2D6 [13]): 103% | activity at 10 µM (CYP2D6 [14]): 101% | activity at 10 µM (CYP3A4 [15]): 88.9% | activity at 100 µM (CYP3A4 [16]): 92.1% | activity at 10 µM (CYP1A2 [17]): 100% | activity at 100 µM (CYP1A2 [18]): 102% | MIC (Enterococcus faecalis): 8 µg/mL (≈ 24.9 µM) | MIC (Escherichia coli): > 16 µg/mL | MIC (Haemophilus influenzae): > 16 µg/mL | MIC (Moraxella catarrhalis): 16 µg/mL (≈ 49.8 µM) | MIC (Streptococcus pneumoniae): 1 µg/mL (≈ 3.11 µM) | MIC (Staphylococcus aureus [19]): 4 µg/mL (≈ 12.4 µM) | MIC (Staphylococcus aureus [20]): 4 µg/mL (≈ 12.4 µM) | MIC [21]: 2 µg/mL (≈ 6.22 µM)
SMILES: CC(=O)NC[C@H]1CC(c2ccc(N3CCOCC3)c(F)c2)=NO1
Remaining at 40 min (Homo sapiens): 100% | ED50 (Mus musculus): 16.5 mg/kg | Remaining at 40 min (Rattus norvegicus): 87%
